Tested on: E. coli BW25113 ΔtolC growth inhibition, OD615
Assay: growth inhibitors of E. coli tolC mutant, dose response, strain BW25113 ΔtolC::kan (AID 617)
Method in brief: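 System: E. coli BW25113 ΔtolC::kan bacteria. Amount: 1:1000 diluted subculture inoculum. Medium: LB broth supplemented with kanamycin at 50 µg/mL. Compound dosing: serial dilution series of compound. Schedule: 20 h exposure at 37 °C. Detection: OD615. Measure: IC50 of bacterial growth inhibition. Benchmarks: chloramphenicol control, 30 µM final.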

Row | SMILES | IC50 [µM]
1 | Cc1csc(NC(=O)C2CCCN(S(=O)(=O)c3ccc(Br)s3)C2)n1 (stereo unspecified) | 12.2
2 | Cc1onc(-c2ccccc2)c1C(=O)OCC(=O)c1ccccc1 | 24.2
3 | Cc1nc(N2CCN(Cc3ccc4c(c3)OCO4)CC2)c2oc3ccccc3c2n1 | 11.6
4 | Cc1ccc(Cn2c(SCC(C)C)nc3c2c(=O)n(C)c(=O)n3C)cc1 | 89.6
5 | O=C(CSc1ncc(-c2ccc(F)cc2)n1Cc1ccco1)Nc1ccc2c(c1)OCO2 | 7.29
6 | O=C(O)CCC(=O)N1CCc2cc(S(=O)(=O)N3CCC(Cc4ccccc4)CC3)ccc21 | 1.06
7 | CC1Oc2ccccc2N(Cc2ccccc2Cl)C1=O (stereo unspecified) | 27.9
8 | COc1ccccc1Cc1nc(-c2ccc(Br)o2)no1 | 19.7
9 | Cc1cccnc1Nc1nc(-c2ccc(O)cc2O)cs1 | 17.8
10 | Cc1ccc2c(c1)NC(=O)C(CC(=O)NCCCN1CCN(c3cc(Cl)ccc3C)CC1)O2 (stereo unspecified) | 2.67
11 | Cc1nn(Cc2ccc(Cl)cc2)c(C)c1NC(=O)c1noc2c1CCCCC2 | 13.4
12 | C#CCSc1nnc(-c2cccc3ccccc23)o1 | 12.2
13 | COC(=O)c1ccccc1NC(=O)N1c2ccccc2CC1C (stereo unspecified) | 14.1
14 | CCCCOc1ccccc1Cn1c(=O)oc2ccc(C)cc21 | 16.4
15 | C=C(C)C1CCC(C)=C1COC(=O)Nc1ccccc1 (stereo unspecified) | 12.2
16 | O=c1c2c(nc3c(-c4cccc5ccccc45)c[nH]n13)CCC2 | 7
17 | O=C(CCc1nc(-c2ccccc2F)no1)Nc1ccc(Oc2ccccc2)cc1 | 9.55
18 | CN(c1ccccc1)C(c1ccc(F)cc1)c1nnnn1C1CCCC1 (stereo unspecified) | 11.1
19 | O=C(Nc1ccc(N2CCN(C(=O)c3ccco3)CC2)c(Cl)c1)c1c(F)c(F)c(F)c(F)c1F | 3.96
20 | O=S(=O)(Nc1ncnc2sc3c(c12)CCC3)c1ccc(Cl)s1 | 5.93
21 | O=C1CCCc2nc3nc4ccccc4n3cc21 | 17
22 | Cc1cc(N2CCC(C(=O)Nc3ccc(F)cc3)CC2)nc(-c2ccccc2)n1 | 22.5
23 | O=C1CN(C(=O)c2ccc(Br)o2)C(c2ccccc2)c2cc(Cl)ccc2N1 (stereo unspecified) | 15.6

Row | SMILES | IC50 [µM]
24 | CN(C1CCCCC1)S(=O)(=O)c1ccc(NC(=O)c2ccc(Br)o2)cc1 | 10.6
25 | CCOc1ccccc1NC(=O)c1cc(CC(C)C)oc1C | 21.8
26 | Cc1cc(C)c(C#N)c(SCc2ccc3c(c2)OCO3)n1 | 24.6
27 | COc1cc(-c2nnc(SCc3ccccc3Cl)o2)cc(OC)c1OC | 10.2
28 | CCn1nc(-c2ccccc2)nc2c(=O)n(C)c(=O)nc1-2 | 2.8
29 | O=C(Nc1cccc(Br)c1)c1cc2ccccc2o1 | 0.98
30 | Cc1sc2nc(CN(Cc3cccs3)C(=O)NC3CCCCC3)[nH]c(=O)c2c1C | 6.91
31 | CCOC(=O)c1ccc(NC(=O)CCc2nc(-c3ccccc3Cl)no2)cc1 | 10.4
32 | Cc1cc(C(=O)OCc2nnc(-c3ccccc3)o2)c(C)n1-c1ccccc1 | 9.88
33 | CCCCOC(=O)CSc1nnc(-c2ccc(Cl)cc2Cl)o1 | 19.4
34 | CCCc1cc(-c2[nH]ncc2-c2ccc3c(c2)OCCCO3)c(O)cc1O | 5.48
35 | Clc1ccc(COC(Cn2ccnc2)c2ccc(Cl)cc2Cl)c(Cl)c1 (stereo unspecified) | 3.22
36 | O=C(NCc1ccccc1)c1c[nH]c2ccc(S(=O)(=O)Nc3ccc4c(c3)OCCO4)cc2c1=O | 9.4
37 | Cc1oc(C(C)(C)C)cc1C(=O)Nc1ccc2c(c1)OCCO2 | 18.9
38 | CC(=Nc1ccc(O)cc1)c1sc2ccccc2c1O | 0.89
39 | Cc1ccc(Nc2cc(C)nn2-c2nc(C)cc(=O)[nH]2)cc1 | 0.18
40 | N#CCSc1n[nH]c2nc3c(c(=O)n12)C1(CCCC1)Cc1ccccc1-3 | 4.21
41 | CCC(CC)c1nnc(NC(=O)c2c(-c3ccccc3)noc2C)s1 | 19.8
42 | COc1ccc(-c2[nH]c(-c3cccc(OC)c3)nc2SCC(=O)NCc2ccco2)cc1 | 11.1
43 | Cc1cc(C)c2cc(CN(CCO)C(c3nnnn3Cc3ccc(F)cc3)C(C)C)c(=O)[nH]c2c1 (stereo unspecified) | 21.7
44 | Cc1cc(N2CCCCC2)n2ncc(-c3ccccc3)c2n1 | 17.3
45 | CSc1ccc(-c2cc(=O)c3ccccc3o2)cc1 | 42.1
46 | O=C(Nc1nnc(-c2ccc3c(c2)OCCO3)o1)c1ccc(Cc2ccccc2)cc1 | 3.26
